Results from ChEMBL document CHEMBL1156246 (J Med Chem, 2009).
Activity calls are given as the source filed them. The calls are words filed in the database; no cut-off is given here.

Tests used:
[1] = Neurotoxicity in ip dosed albino mouse by rotarod test; type: toxicity, organism-based; conditions: in vivo
Mus musculus [2] = assay: Anticonvulsant activity in ip dosed albino mouse assessed as protection against subcutaneous metrazole-induced seizures; type: functional, organism-based
How it was run: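 Male albino Carworth Farms No. 1 mice, dosed intraperitoneally; subcutaneous metrazol seizure model run by previously reported methods under the NIH Anticonvulsant Screening Program; protection against seizures scored.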

Rattus norvegicus [3] = assay: Anticonvulsant activity in po dosed Sprague-Dawley rat assessed as protection against subcutaneous metrazole-induced seizures; type: functional, organism-based
How it was run: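 Male albino Sprague-Dawley rats, oral dosing; subcutaneous metrazol seizure test by previously reported methods within the NIH Anticonvulsant Screening Program.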

Mus musculus [4] = assay: Anticonvulsant activity in ip dosed albino mouse assessed as protection against maximal electroshock-induced seizures; type: functional
How it was run: (§1)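 Male rodents screened through the NIH Anticonvulsant Screening Program: albino Carworth Farms No. 1 mice given compound ip, albino Sprague-Dawley rats given compound po. Maximal electroshock test: tonic hindlimb seizures were induced by corneal electrical stimulation. ED50 is given in mg/kg.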

[5] = Neurotoxicity in po dosed Sprague-Dawley rat by rotarod test; type: toxicity, organism-based; conditions: in vivo
Rattus norvegicus [6] = assay: Anticonvulsant activity in po dosed Sprague-Dawley rat assessed as protection against maximal electroshock-induced seizures; type: functional; how it was run: as §1
Mus musculus [7] = assay: Neurotoxicity in ip dosed albino mouse assessed as time of peak effect by rotarod test; type: toxicity, organism-based; conditions: in vivo
Rattus norvegicus [8] = assay: Neurotoxicity in po dosed Sprague-Dawley rat assessed as time of peak effect by rotarod test; type: toxicity, organism-based; conditions: in vivo
Mus musculus [9] = assay: Anticonvulsant activity against maximal electroshock-induced seizures in ip dosed albino mouse assessed as time of peak effect; type: functional
[10] = target: Dihydropyrimidinase-related protein 2 (Mus musculus) (UniProt O08553); assay: Binding affinity to CRMP2 in ICR mouse brain […] at 5 uM by Western blot analysis in presence of rhodamine-containing 4-(3,6,9,12-tetraoxapentadec-14-ynylcarbamoyl)-2-(3,6-bis(dimethylamino)xanthylium-9-yl)benzoate; type: tissue-based
How it was run: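 Soluble brain proteome from male 2-month ICR mice was Dounce-homogenized in 50 mM HEPES pH 7.4. It was spun at 1200 × g for 12 min, then at 100,000 × g for 1 h at 4 °C, and exchanged into pH 8.0 HEPES. Aliquots (2.0 mg/mL protein) got 5 μM agent for 30 min at RT. Click reaction used rhodamine-alkyne 50 μM, TCEP 1 mM, TBTA 200 μM, CuSO4 1 mM, 1 h RT. Read-out: SDS-PAGE, in-gel fluorescence (ex 555/em 580 nm).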

[11] = target: Dihydropyrimidinase-related protein 2 (Mus musculus) (UniProt O08553); assay: Binding affinity to CRMP2 in ICR mouse brain […] at 5 uM by Western blot analysis in presence of rhodamine-containing 4-(3-azidopropylcarbamoyl)-2-(3,6-bis(dimethylamino)xanthylium-9-yl)benzoate; type: tissue-based
Mus musculus [12] = assay: Anticonvulsant activity in ip dosed albino mouse assessed as protection against 6 Hz electric shock-induced seizures; type: functional
How it was run: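 6 Hz psychomotor seizure test in mice dosed ip, with stimulation at 32 mA.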

Rattus norvegicus [13] = assay: Anticonvulsant activity against maximal electroshock-induced seizures in po dosed Sprague-Dawley rat assessed as time of peak effect; type: functional
Mus musculus [14] = assay: Anticonvulsant activity against 6 Hz electric shock-induced seizures in ip dosed albino mouse assessed as time of peak effect; type: functional
Mus musculus [15] = assay: Protective index, ratio of TD50 for ip dosed albino mouse to ED50 for protection against maximal electroshock-induced seizures in ip dosed albino mouse; type: functional
Rattus norvegicus [16] = assay: Protective index, ratio of TD50 for po dosed Sprague-Dawley rat to ED50 for protection against maximal electroshock-induced seizures in po dosed Sprague-Dawley rat; type: functional
Rattus norvegicus [17] = assay: Toxicity in Sprague-Dawley rat assessed as occurrence of ataxia at 300 mg/kg, po; type: organism-based; set-up: dose 300 mg/kg, route oral; conditions: in vivo

Row | SMILES | TD50 [1] [mg/kg] | Activity (Mus musculus [2]) | Activity (Rattus norvegicus [3]) | ED50 (Mus musculus [4]) [mg/kg] | TD50 [5] [mg/kg] | ED50 (Rattus norvegicus [6]) [mg/kg] | Time (Mus musculus [7]) [h] | Time (Rattus norvegicus [8]) [h] | Time (Mus musculus [9]) [h] | Activity [10] | Activity [11] | ED50 (Mus musculus [12]) [mg/kg] | Time (Rattus norvegicus [13]) [h] | Time (Mus musculus [14]) [h] | Ratio TD50/ED50 (Mus musculus [15]) | Ratio TD50/ED50 (Rattus norvegicus [16]) | Activity (Rattus norvegicus [17])
1 | CC(=O)N[C@@H](CO)C(=O)NCc1ccc(N=C=S)cc1 | 30 | inactive | inactive | 100 | > 30 | 180 |  |  |  |  |  |  |  |  |  |  | 
2 | CC(=O)N[C@@H](COCCN=[N+]=[N-])C(=O)NCc1ccccc1 | > 300 | inactive | inactive | > 300 |  |  |  |  |  |  |  |  |  |  |  |  | 
3 | C#Cc1ccc(CNC(=O)[C@@H](COC)NC(C)=O)cc1 | 10 | inactive | inactive | 3 | < 30 |  | 0.5 | 0.5 | 0.5 |  |  |  |  |  |  |  | 
4 | CC(=O)N[C@H](COCCN=[N+]=[N-])C(=O)NCc1ccc(N=C=S)cc1 | 100 | inactive | inactive | 100 |  |  | 0.5 |  | 4 | Active |  |  |  |  |  |  | 
5 | C#Cc1ccc(CNC(=O)[C@@H](COCCN=C=S)NC(C)=O)cc1 |  | inactive | inactive |  |  |  |  |  |  |  | inactive |  |  |  |  |  | 
6 | C#CCOC[C@H](NC(C)=O)C(=O)NCc1ccccc1 | > 300 | inactive | inactive | > 300 | > 30 | 30 |  |  |  |  |  | > 30 |  |  |  |  | 
7 | CC(=O)N[C@@H](COCCN=[N+]=[N-])C(=O)NCc1ccc(N=C=S)cc1 | 300 | inactive | inactive | 100 |  |  |  |  | 0.25 | Active |  |  |  |  |  |  | 
8 | CCCC(CCC)C(=O)[O-].[Na+] [VALPROATE SODIUM] |  | inactive | inactive | 270 |  |  | 0.25 | 0.5 | 0.25 |  |  |  | 0.5 |  |  |  | 
9 | C#CCOC[C@@H](NC(C)=O)C(=O)NCc1ccccc1 | 59 | inactive | inactive | 16 | > 500 | 7.9 | 0.25 |  | 0.25 |  |  | 29 | 0.5 | 0.5 | 3.7 | >63 | 
10 | O=C1NC(=O)C(c2ccccc2)(c2ccccc2)N1 [PHENYTOIN] |  | inactive | inactive |  |  | > 30 | 2 |  | 2 |  |  |  | 4 |  |  |  | Non-toxic
